# WT yeast gro inh = growth inhibition of WT yeast, mitochondrial fusion screen; mitochondrial fusion phenotypic screen, WT strain; inhibition, % at 10 µM; hit rate 2.1% among 190,000; AID 1362; in the data active means inhibition above about 58%; tested in S. cerevisiae
# NCF1 inh = p47phox (human) inhibition; AID 1274; inhibition, % at 24.7 µM; hit rate 0.53% among 220,000; P14598; p47phox/p22phox peptide binding, fluorescence polarization, 2 h;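 further: 0% = p47phox with labelled peptide and 100% = labelled peptide alone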
# Target sequence (P14598 whole entry, looked up): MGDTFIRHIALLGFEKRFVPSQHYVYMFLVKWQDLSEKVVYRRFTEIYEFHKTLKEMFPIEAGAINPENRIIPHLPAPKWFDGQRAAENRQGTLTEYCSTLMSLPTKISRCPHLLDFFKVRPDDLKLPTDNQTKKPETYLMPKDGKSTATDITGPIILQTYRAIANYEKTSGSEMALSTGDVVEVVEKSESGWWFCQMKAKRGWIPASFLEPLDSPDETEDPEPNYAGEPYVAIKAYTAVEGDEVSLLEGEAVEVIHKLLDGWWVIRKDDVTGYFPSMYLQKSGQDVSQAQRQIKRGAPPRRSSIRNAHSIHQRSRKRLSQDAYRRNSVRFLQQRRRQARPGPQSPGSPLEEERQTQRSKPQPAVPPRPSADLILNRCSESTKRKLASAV
# 14-3-3 Bad inh = disrupts binding of bovine 14-3-3 zeta to phospho-Bad peptide; P63103; TR-FRET 14-3-3zeta/Dy647-pBad peptide displacement, 1 h; inhibition, % at 21.7 µM; hit rate 0.71% among 220,000; AID 781;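 active means inhibition above about 70%, limit read from the data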;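 further: 0% = full 14-3-3 plus peptide FRET controls and 100% = background without 14-3-3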
# eIF4E-4G inh = inhibitors of eIF4E and eIF4G interaction in translation initiation; TR-FRET eIF4E-eIF4GI(517-606) binding, 2 h; AID 782; P63073+Q04637; hit rate 0.37% among 220,000; inhibition, % at 21.7 µM;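 further: 0% = full FRET control wells and 100% = background wells lacking eIF4GI fragment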
# EBV gp42 block = inhibitors of Epstein-Barr virus glycoprotein 42. Q1HVG2. inhibition, % (tested at 21.74 µM). hit rate 0.42% among 220,000. AID 1085. Fluorescence polarization binding assay, mP read-out; in the data active means inhibition above about 50%
# RBBP9 inh = human RBBP9 hydrolase inhibition; O75884; recombinant RBBP9, FP-Rh probe fluorescence polarization; inhibition, % at 7.94 µM; hit rate 0.2% among 220,000; AID 1515;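 active means inhibition above the campaign mean of all tested compounds plus 3 SD, cut at about 14% in these data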;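 further: plate controls were DMSO wells with RBBP9 for no effect and wells lacking RBBP9 protein for full effect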
# Target sequence (O75884 whole entry, looked up): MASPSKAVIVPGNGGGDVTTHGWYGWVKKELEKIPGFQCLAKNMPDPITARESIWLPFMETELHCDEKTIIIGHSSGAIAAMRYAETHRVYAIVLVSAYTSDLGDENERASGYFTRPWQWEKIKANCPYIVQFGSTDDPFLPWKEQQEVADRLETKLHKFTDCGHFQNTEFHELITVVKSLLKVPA
#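 Test system: recombinant human RBBP9; Timing: 30 min then 45 min, 25 °C; Detection: fluorescence polarization; Control set: RBBP9 with DMSO as uninhibited control, no-protein wells as full inhibition; Compound dosing: one concentration, 7.94 µM nominal, 0.794% DMSO; Probe or stimulus: FP-Rh activity-based probe, 375 nM before mixing.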
# An asterisk follows results filed as active; · = not tested or not shown; + = active, no number; [ ] = another dose, or the depositor's remark. Sampled rows, rich in hits. Any-hit rate of the full collection: about 3.7%.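 How the source made its calls, unless noted: active means inhibition above about 30% (limit read from the data); inactive means the rest.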
SMILES,WT yeast gro inh,NCF1 inh,14-3-3 Bad inh,eIF4E-4G inh,EBV gp42 block,RBBP9 inh
CN(CC(=O)O/N=C(\N)c1ccc([N+](=O)[O-])cc1)S(=O)(=O)c1ccccc1,12,-4,7,-2,-11,-4
Cc1cccc(C(=O)O/N=C2\CCSc3ccc(C)cc32)c1,5,94*,27,5,5,-6
CCOC(=O)c1ccc(N2Cc3ccccc3C2=NC(=O)c2cccs2)cc1,4,-10,4,-7,0,-8
O=C(CN(CC1CCCO1)C(=O)c1nsc(Cl)c1Cl)NC1CCCC1 (configuration not stated),-14,-12,-12,0,10,-8
CSc1nc(Sc2ccccc2Cl)c2ccccc2n1,68*,-13,6,-3,-19,-14
S=C(c1ccc2c(c1)OCO2)N1CCCCCC1,-6,-1,-5,5,-2,-9
COc1cccc(-c2cc(C(=O)Nc3cnn(Cc4ccc(F)cc4)c3)no2)c1,-20,1,5,-5,-7,-1
OCCN1CCN(CC(O)COc2ccc(-c3ccccc3)cc2)CC1 (configuration not stated),40,5,84*,6,6,-5
Cn1ccnc1C(O)c1ccccc1 (configuration not stated),-2,1,-2,-1,6,-9
COc1ccc(-n2cc(C(=O)Nc3cc([N+](=O)[O-])ccc3OC)c3ccccc3c2=O)cc1,17,-5,1,-1,-4,-2
CCCCC(c1nnnn1CC1CCCO1)N1CCN(c2cc(Cl)ccc2C)CC1 (configuration not stated),60*,-2,66,-3,-7,-9
Cc1c(N=C2Nc3cccc4cccc2c34)c(=O)n(-c2ccccc2)n1C,-8,-24,8,-1,-68,-9
CN(C)Cc1cc(O)c(CN(C)C)cc1O,·,37*,9,16,-14,7
COC(=O)c1cccc(NC(=O)Nc2ccccc2OC)c1,17,-2,-5,2,-3,3
O=C(c1cc(-c2ccc(Cl)cc2)n(-c2cc(Cl)ccc2Cl)n1)N1CCOCC1,43,-3,10,1,-7,-2
CCOc1ccc(N/C=C/C(=O)c2ccc(OC)cc2)c([N+](=O)[O-])c1,-2,6,5,-1,59*,2
C#CCOCCOCCOCCNc1nc(N2CCN(C(=O)[C@H](CCCCN)n3cc([C@@H](N)CO)nn3)CC2)nc(N2CCN(C(=O)[C@H](Cc3cc4ccccc4[nH]3)n3cc([C@@H](N)Cc4ccc(O)cc4)nn3)CC2)n1,-2,39*,30,0,-6,12
COc1cc(OC)c2c(c1O)OC(c1ccccc1)CC2=O (configuration not stated),-4,-25,12,5,-4,-2
CN(Cc1ccc(F)cc1)C(=O)COc1ccccc1-c1ccccc1,64*,-1,4,5,3,-5
CC(C)(C)c1cc(OS(C)(=O)=O)ccc1O,-6,32*,-6,0,-15,3
N#Cc1cccnc1N1CCN(C(=O)COCC(=O)O)CC1,·,-5,2,-5,-3,2
Cc1ccccc1-c1ccc(C(=O)Nc2cccc(F)c2)o1,58*,-26,-4,1,-11,-14
Cc1c(C(=O)Nc2ccccc2)csc1-c1ccccc1,31,-6,-7,4,-1,-3
O=C(Oc1cccnc1)c1ccc(Cl)c(Cl)c1,96*,-5,-5,6,-3,6
O=C(Cc1ccccc1Cl)Nc1nc2ccccc2[nH]1,·,-11,1,1,-10,1
SMILES,WT yeast gro inh,NCF1 inh,14-3-3 Bad inh,eIF4E-4G inh,EBV gp42 block,RBBP9 inh
OC(CNCc1ccc(Cl)cc1)(c1ccccc1)c1ccc(F)cc1 (configuration not stated),71*,20,10,1,2,-12
COCCCn1c(=S)[nH]c(C)c(C)c1=O,·,-9,-3,5,-16,-9
COc1cccc(C(=O)Nc2nc(-c3ccccc3)c(-c3ccccc3)o2)c1,74*,-21,-4,6,-17,-7
Cc1ccc(C(C(=O)NC2CCCC2)N(C(=O)Cc2cccs2)c2ccc(C)c(C)c2)o1 (configuration not stated),63*,-4,12,10,-8,-1
O=C(Cn1c(-c2cscn2)nc2ccccc21)Nc1ccc2ccccc2c1,1,14,36,2,-14,-11
CCOC(=O)C1C(=O)C=C(c2ccc(Br)cc2)CC1c1ccco1 (configuration not stated),62*,-9,-5,-6,-13,-1
COc1cccc(CN2CCN(C(=S)NCc3ccc(Cl)cc3)CC2)c1,67*,8,-17,-6,13,1
CN(C)S(=O)(=O)c1ccc(Cl)c(NC(=O)COC(=O)/C=C/c2cnc3ccccc3n2)c1,·,-18,-5,-7,-3,-13
C/C(CCc1ccc2c(c1)OCO2)=N\NC(=S)NC(C)C,59*,1,3,-5,-6,-12
CC(=O)Nc1cccc(Oc2ncnc3scc(-c4ccc(C(C)C)cc4)c23)c1,72*,-25,7,1,-6,-12
CCOC(=O)c1cnc2ccc(C(=O)OC)cc2c1Nc1cccc(C(=O)O)c1,-7,42*,-15,0,6,-3
Cc1ccccc1CSCCNC(=O)Nc1ccccc1,13,0,-6,-2,-6,-10
COc1ccc(CN(CCCN2CCOCC2)C(=O)Nc2ccccc2)cc1OC,-7,2,-11,-1,-18,-6
COc1ccccc1CN(C)CC(=O)Nc1ccccc1-c1ccccc1,30,-11,-27,-1,-3,-8
Cc1nn2cc(-c3ccccc3)nc2[nH]c1=O,-6,-7,5,3,-1,0
CN1CCN(C(=O)c2cnn3c(C(F)(F)F)cc(-c4ccc5c(c4)OCO5)nc23)CC1,98*,-6,13,4,-17,-3
COc1cc(CNc2ccc(N3CCCC3)cc2)cc(Cl)c1OC,14,7,6,17,-19,-2
O=c1[nH]c2ccccc2c2nc3ccccn3c12,1,3,11,5,-10,-6
CCOC(=O)Cn1c(=O)oc2cc(S(=O)(=O)NCCc3ccc(OCC)c(OCC)c3)ccc21,-19,103*,-3,-3,-14,-3
CCCc1c(C)[nH]c2ccc(NC(C)=O)cc2c1=O,69*,-14,11,6,-18,4
CSc1nc(=O)n2cccc(C)c2n1,1,-13,97*[fluorescence artefact?],-4,-10,-4
Cc1cc(NC(=O)C2CCCCC2)nc2c1c(=O)oc1ccccc12,81*,-29,4,5,-12,-3
Cc1ccc(OCc2nnc(N)s2)cc1C,·,-7,-5,-1,2,-5
